Experimental data published in ChEMBL document CHEMBL4725282, “Discovery of a Conformationally Constrained Oxazolidinone with Improved Safety and Efficacy Profiles for the Treatment of Multidrug-Resistant Tuberculosis” (J Med Chem, 2020).

Columns and labels:
[1] = Half life in human hepatocytes at 2 uM by LC-MS/MS analysis; assay type: ADME, cell-based, Hepatocyte
Outline: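 Hepatocytes (male CD-1 mouse, male SD rat, male beagle dog, male cynomolgus monkey, pooled human), final 1 μM compound and 1 million cells/mL, made by mixing 2 μM compound with 2 million cells/mL. Incubated at 37 °C in a CO2 incubator; sampled at 0, 15, 30, 60, 90 and 120 min. Quenched with methanol/ACN containing 0.1% formic acid. Parent remaining measured by LC-MS/MS.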

[2] = Toxicity in female Sprague-Dawley rat assessed as body weight loss at 50 to 450 mg/kg/day, po administered for 4 weeks measured at 1 week interval; assay type: organism-based; conditions: in vivo, 672 h, dose 50-450 mg/kg/day
Outline: (§1)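 SD rats, 6-7 weeks, 12 male and 12 female per group. Oral dosing once daily at 50, 150 or 450 mg/kg/day or vehicle for 4 weeks, then 2-week recovery. 8 per sex dissected after last dose, remaining 4 per sex after 14-day recovery. Body weight, urine, food intake and clinical signs monitored.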

[3] = Toxicity in female Sprague-Dawley rat assessed as mortality at 50 to 450 mg/kg/day, po administered for 4 weeks followed by 2 week recovery period; assay type: organism-based; conditions: in vivo, 672 h, dose 50-450 mg/kg/day
Outline: (§2)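 SD rats, 6-7 weeks old (96 in total), split into vehicle, 50, 150 and 450 mg/kg/day groups of 12 females and 12 males each, given oral doses once daily for 4 weeks, then 2 weeks of recovery. Mortality, body weight, food intake, eyes, urine and neuropsychic signs were observed. Organ and bone marrow histopathology was done on 8 rats per sex per group after the last dose and on the remaining 4 per sex after 14 days of recovery.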

[4] = Toxicity in female Sprague-Dawley rat assessed as body weight loss at 50 to 450 mg/kg/day, po administered for 4 weeks followed by 2 week recovery period measured at 1 week interval; assay type: organism-based; conditions: in vivo, 672 h, dose 50-450 mg/kg/day; outline: as §1
[5] = Toxicity in female Sprague-Dawley rat assessed as changes in neuropsychic symptoms at 50 to 450 mg/kg/day, po administered for 4 weeks followed by 2 week recovery period measured during last 24 hrs of recovery period; assay type: organism-based; conditions: in vivo, 672 h, dose 50-450 mg/kg/day; outline: as §2
[6] = Toxicity in male Sprague-Dawley rat assessed as body weight loss at 50 to 450 mg/kg/day, po administered for 4 weeks followed by 2 week recovery period measured at 1 week interval; assay type: organism-based; conditions: in vivo, 672 h, dose 50-450 mg/kg/day; outline: as §2
[7] = Toxicity in male Sprague-Dawley rat assessed as ophthalmic changes at 50 to 450 mg/kg/day, po administered for 4 weeks followed by 2 week recovery period; assay type: organism-based; conditions: in vivo, 1008 h, dose 50-450 mg/kg/day, time 6 weeks
[8] = Toxicity in male Sprague-Dawley rat assessed as ophthalmic changes at 50 to 450 mg/kg/day, po administered for 4 weeks measured within 7 days of post last dose; assay type: organism-based; conditions: in vivo, 672 h, dose 50-450 mg/kg/day
[9] = Toxicity in male Sprague-Dawley rat assessed as abnormalities in urine at 50 to 450 mg/kg/day, po administered for 4 weeks measured within last 7 days of treatment period; assay type: organism-based; conditions: in vivo, 672 h, dose 50-450 mg/kg/day; outline: as §2
[10] = Toxicity in male Sprague-Dawley rat assessed as change in platelet count at 50 mg/kg/day, po administered for 4 weeks followed by 2 week recovery period (Rvb =1077 +/- 117 10^9/L); assay type: organism-based; conditions: in vivo, 672 h
[11] = Toxicity in female Sprague-Dawley rat assessed as change in mean corpuscular volume at 50 mg/kg/day, po administered for 4 weeks followed by 2 week recovery period (Rvb =56.1 +/- 0.8 fL); assay type: organism-based; conditions: in vivo, 672 h
[12] = Toxicity in female Sprague-Dawley rat assessed as change in reticulocyte level at 50 mg/kg/day, po administered for 4 weeks followed by 2 week recovery period (Rvb =2.85 +/- 0.53 %); assay type: organism-based; conditions: in vivo, 672 h
[13] = Toxicity in male Sprague-Dawley rat assessed as change in neutrophil level at 50 mg/kg/day, po administered for 4 weeks followed by 2 week recovery period (Rvb =15.9 +/- 3.4 %); assay type: organism-based; conditions: in vivo, 672 h
[14] = Toxicity in male Sprague-Dawley rat assessed as change in red blood cell count at 150 mg/kg/day, po administered for 4 weeks followed by 2 week recovery period (Rvb =7.86 +/- 0.32 10^12/L); assay type: organism-based; conditions: in vivo, 672 h
[15] = Toxicity in male Sprague-Dawley rat assessed as change in platelet count at 150 mg/kg/day, po administered for 4 weeks followed by 2 week recovery period (Rvb =1077 +/- 117 10^9/L); assay type: organism-based; conditions: in vivo, 672 h
[16] = Toxicity in male Sprague-Dawley rat assessed as change in mean corpuscular volume at 150 mg/kg/day, po administered for 4 weeks followed by 2 week recovery period (Rvb =57.5 +/- 2.0 fL); assay type: organism-based; conditions: in vivo, 672 h
[17] = Toxicity in male Sprague-Dawley rat assessed as change in hematocrit level at 150 mg/kg/day, po administered for 4 weeks followed by 2 week recovery period (Rvb =45.2 +/- 1.7 %); assay type: organism-based; conditions: in vivo, 672 h
[18] = Toxicity in male Sprague-Dawley rat assessed as change in reticulocyte level at 150 mg/kg/day, po administered for 4 weeks followed by 2 week recovery period (Rvb =2.48 +/- 0.34 %); assay type: organism-based; conditions: in vivo, 672 h
[19] = Toxicity in female Sprague-Dawley rat assessed as change in lymphocyte level at 150 mg/kg/day, po administered for 4 weeks followed by 2 week recovery period (Rvb =76.9 +/- 4.6 %); assay type: organism-based; conditions: in vivo, 672 h
[20] = Toxicity in female Sprague-Dawley rat assessed as change in white blood cell count at 450 mg/kg/day, po administered for 4 weeks followed by 2 week recovery period (Rvb =3.61 +/- 0.75 10^9/L); assay type: organism-based; conditions: in vivo, 672 h
[21] = Toxicity in male Sprague-Dawley rat assessed as change in platelet count at 450 mg/kg/day, po administered for 4 weeks followed by 2 week recovery period (Rvb =1077 +/- 117 10^9/L); assay type: organism-based; conditions: in vivo, 672 h
[22] = Toxicity in female Sprague-Dawley rat assessed as change in mean corpuscular hemoglobin at 450 mg/kg/day, po administered for 4 weeks followed by 2 week recovery period (Rvb =18.5 +/- 0.6 pg); assay type: organism-based; conditions: in vivo, 672 h
[23] = Toxicity in female Sprague-Dawley rat assessed as change in hemoglobin count at 450 mg/kg/day, po administered for 4 weeks followed by 2 week recovery period (Rvb =136 +/- 7 g/L); assay type: organism-based; conditions: in vivo, 672 h
[24] = Toxicity in male Sprague-Dawley rat assessed as change in reticulocyte level at 450 mg/kg/day, po administered for 4 weeks followed by 2 week recovery period (Rvb =2.48 +/- 0.34 %); assay type: organism-based; conditions: in vivo, 672 h
[25] = Toxicity in female Sprague-Dawley rat assessed as change in neutrophil level at 450 mg/kg/day, po administered for 4 weeks followed by 2 week recovery period (Rvb =18.5 +/- 5.3 %); assay type: organism-based; conditions: in vivo, 672 h

## CC(=O)NC[C@@H]1OC(=O)N2c3cc(F)c(N4CCSCC4)cc3OC[C@@H]12
[1]
  half-life at 2 µM: > 8.33 h
[2]
  Activity: Non-Toxic
[3]
  Activity: Non-Toxic
[4]
  Activity: Non-Toxic
[5]
  Activity: Non-Toxic
[6]
  Activity: Non-Toxic
[7]
  Activity: Non-Toxic
[8]
  Activity: Non-Toxic
[9]
  Activity: Non-Toxic
[10]
  Activity: 955 10^9/L
[11]
  Activity: 56.5 fL
[12]
  Activity: 3.25%
[13]
  Activity: 13%
[14]
  Activity: 7.62 10^12/L
[15]
  Activity: 998 10^9/L
[16]
  Activity: 58.5 fL
[17]
  Activity: 44.5%
[18]
  Activity: 3.15%
[19]
  Activity: 83%
[20]
  Activity: 2.82 10^9/L
[21]
  Activity: 1038 10^9/L
[22]
  Activity: 18.7 pg
[23]
  Activity: 122 g/L
[24]
  Activity: 2.99%
[25]
  Activity: 11.8%
